Converted amounts (≈) assume the structure as drawn.
Experiments:
[1] = test system: Candida albicans; test: Antifungal activity against Candida albicans ATCC 10231 after 48 hrs by broth microdilution technique; format: functional; conditions: ATCC 10231, 48 h
Summary of the method: (§1)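 Yeasts were tested by CLSI broth microdilution in RPMI-1640 buffered to pH 7.0 with MOPS, with compound from 250 down to 0.98 in DMSO stocks. Trays were held at 30 °C in a moist, dark chamber. MIC100, the lowest concentration giving total visual inhibition against the growth control, was read by eye at 48 h.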

[2] = test system: Cryptococcus neoformans; test: Antifungal activity against Cryptococcus neoformans ATCC 32264 after 48 hrs by broth microdilution technique; format: functional; conditions: ATCC 32264, 48 h; summary of the method: as §1
[3] = test system: Candida albicans; test: Antifungal activity against Candida albicans ATCC 10231 at 15.6 ug/ml after 24 hrs; format: functional; conditions: ATCC 10231, 24 h
Summary of the method: (§2)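 C. albicans was grown in 96-well RPMI-1640 broth microdilution with compound wells diluted from DMSO stocks. Growth wells with matched DMSO and sterility wells were included. After 24 h at 30 °C in a moist, dark chamber, OD405 was read. % inhibition = 100 − (CTW − SCW)/(GCW − SCW) OD, done in duplicate.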

[4] = test system: Cryptococcus neoformans; test: Antifungal activity against Cryptococcus neoformans ATCC 32264 at 15.6 ug/ml after 48 hrs; format: functional; conditions: ATCC 32264, 48 h
Summary of the method: (§3)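 C. neoformans was tested by 96-well RPMI-1640 microdilution, with DMSO-matched growth and sterility control wells. Plates were incubated 48 h at 30 °C in a moist, dark chamber and read at OD405. % inhibition = 100 − (CTW − SCW)/(GCW − SCW), in duplicate. For the clinical isolates, MIC80 and MIC50 are the lowest concentrations giving 80% and 50% inhibition.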

[5] = test system: Cryptococcus neoformans; test: Antifungal activity against Cryptococcus neoformans IM 042074 after 48 hrs by broth microdilution technique; format: functional; conditions: IM 042074, 48 h; summary of the method: as §3
[6] = test system: Trichophyton rubrum; test: Antifungal activity against Trichophyton rubrum CCC 113 after 48 hrs by broth microdilution technique; format: functional; conditions: CCC 113, 48 h
[7] = test system: Candida parapsilosis; test: Antifungal activity against Candida parapsilosis CCC 124 after 48 hrs by broth microdilution technique; format: functional; conditions: Lodderomyces parapsilosis, CCC 124, 48 h
[8] = test system: Saccharomyces cerevisiae; test: Antifungal activity against Saccharomyces cerevisiae ATCC 9763 after 48 hrs by broth microdilution technique; format: functional; conditions: ATCC 9763, 48 h; summary of the method: as §1
[9] = test system: Cryptococcus neoformans; test: Antifungal activity against Cryptococcus neoformans ATCC 32264 at 3.9 ug/ml after 48 hrs; format: functional; conditions: ATCC 32264, 48 h; summary of the method: as §3
[10] = test system: Candida tropicalis; test: Antifungal activity against Candida tropicalis CCC 131 after 48 hrs by broth microdilution technique; format: functional; conditions: CCC 131, 48 h
[11] = test system: Cryptococcus neoformans; test: Antifungal activity against Cryptococcus neoformans IM 983040 after 48 hrs by broth microdilution technique; format: functional; conditions: IM 983040, 48 h; summary of the method: as §3
[12] = test system: Cryptococcus neoformans; test: Antifungal activity against Cryptococcus neoformans IM 972724 after 48 hrs by broth microdilution technique; format: functional; conditions: IM 972724, 48 h; summary of the method: as §3
[13] = test system: Pichia kudriavzevii; test: Antifungal activity against Candida krusei CCC 117 after 48 hrs by broth microdilution technique; format: functional; conditions: CCC 117, 48 h
[14] = test system: Candida albicans; test: Antifungal activity against Candida albicans CCC 128 after 48 hrs by broth microdilution technique; format: functional; conditions: CCC 128, 48 h
[15] = test system: Aspergillus flavus; test: Antifungal activity against Aspergillus flavus ATCC 9170 after 48 hrs by broth microdilution technique; format: functional; conditions: ATCC 9170, 48 h
Summary of the method: (§4)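 Moulds and dermatophytes were run by CLSI broth microdilution in MOPS-buffered RPMI-1640 at pH 7.0. Aspergillus was incubated at 30 °C and dermatophytes at 28–30 °C, in a moist, dark chamber. MIC100, the lowest concentration with no visible growth, was read visually at a time set by growth of the control fungus.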

[16] = test system: Trichophyton mentagrophytes; test: Antifungal activity against Trichophyton mentagrophytes ATCC 9972 after 48 hrs by broth microdilution technique; format: functional; conditions: ATCC 9972, 48 h; summary of the method: as §4
[17] = test system: Candida albicans; test: Antifungal activity against Candida albicans ATCC 10231 at 7.8 ug/ml after 24 hrs; format: functional; conditions: ATCC 10231, 24 h; summary of the method: as §2
[18] = test system: Cryptococcus neoformans; test: Antifungal activity against Cryptococcus neoformans IM 00319 after 48 hrs by broth microdilution technique; format: functional; conditions: IM 00319, 48 h; summary of the method: as §3
[19] = test system: Nannizzia gypsea; test: Antifungal activity against Microsporum gypseum CCC 115 after 48 hrs by broth microdilution technique; format: functional; conditions: CCC 115, 48 h; summary of the method: as §4
[20] = test system: Cryptococcus neoformans; test: Antifungal activity against Cryptococcus neoformans IM 983036 after 48 hrs by broth microdilution technique; format: functional; conditions: IM 983036, 48 h; summary of the method: as §3
[21] = test system: Candida albicans; test: Antifungal activity against Candida albicans CCC 129 after 48 hrs by broth microdilution technique; format: functional; conditions: CCC 129, 48 h
[22] = test system: Aspergillus fumigatus; test: Antifungal activity against Aspergillus fumigatus ATCC 26934 after 48 hrs by broth microdilution technique; format: functional; conditions: ATCC 26934, 48 h; summary of the method: as §4
[23] = test system: Candida albicans; test: Antifungal activity against Candida albicans CCC 125 after 48 hrs by broth microdilution technique; format: functional; conditions: CCC 125, 48 h
[24] = test system: Cryptococcus neoformans; test: Antifungal activity against Cryptococcus neoformans ATCC 32264 at 31.2 ug/ml after 48 hrs; format: functional; conditions: ATCC 32264, 48 h; summary of the method: as §3
[25] = test system: Nakaseomyces glabratus; test: Antifungal activity against Candida glabrata CCC 115 after 48 hrs by broth microdilution technique; format: functional; conditions: CCC 115, 48 h
[26] = test system: Candida albicans; test: Antifungal activity against Candida albicans ATCC 10231 at 31.2 ug/ml after 24 hrs; format: functional; conditions: ATCC 10231, 24 h; summary of the method: as §2
[27] = test system: Candida albicans; test: Antifungal activity against Candida albicans CCC 127 after 48 hrs by broth microdilution technique; format: functional; conditions: CCC 127, 48 h
[28] = test system: Candida albicans; test: Antifungal activity against Candida albicans CCC 126 after 48 hrs by broth microdilution technique; format: functional; conditions: CCC 126, 48 h
[29] = test system: Candida albicans; test: Antifungal activity against Candida albicans CCC 130 after 48 hrs by broth microdilution technique; format: functional; conditions: CCC 130, 48 h
[30] = test system: Candida albicans; test: Antifungal activity against Candida albicans CCC 130 after 24 hrs by broth microdilution technique; conditions: CCC 130, 24 h
[31] = test system: Cryptococcus neoformans; test: Antifungal activity against Cryptococcus neoformans IM 972751 after 48 hrs by broth microdilution technique; format: functional; conditions: IM 972751, 48 h; summary of the method: as §3
[32] = test system: Aspergillus niger; test: Antifungal activity against Aspergillus niger ATCC 9029 after 48 hrs by broth microdilution technique; format: functional; conditions: ATCC 9029, 48 h; summary of the method: as §4

## CCc1ccc2nc(-c3ccccn3)ccc2c1
[1]
  MFC: 250 µg/mL (≈ 1070 µM)
  MIC: 62 µg/mL (≈ 265 µM)
  MIC50: 7.8 µg/mL (≈ 33.3 µM)
  MIC80: 15.6 µg/mL (≈ 66.6 µM)
[2]
  MFC: 125 µg/mL (≈ 533 µM)
  MIC: 31 µg/mL (≈ 132 µM)
  MIC50: 3.9 µg/mL (≈ 16.6 µM)
  MIC80: 15.6 µg/mL (≈ 66.6 µM)
[3]
  inhibition at 15.6 µg/mL: 80%
[4]
  inhibition at 15.6 µg/mL: 80%
[5]
  MIC50: 3.9 µg/mL (≈ 16.6 µM)
  MIC80: 7.8 µg/mL (≈ 33.3 µM)
[6]
  MFC: 62 µg/mL (≈ 265 µM)
  MIC: 62 µg/mL (≈ 265 µM)
[7]
  MIC50: 15.6 µg/mL (≈ 66.6 µM)
  MIC80: 31.2 µg/mL (≈ 133 µM)
[8]
  MFC: 250 µg/mL (≈ 1070 µM)
  MIC: 62 µg/mL (≈ 265 µM)
[9]
  inhibition at 3.9 µg/mL: 50%
[10]
  MIC50: 15.6 µg/mL (≈ 66.6 µM)
  MIC80: 31.2 µg/mL (≈ 133 µM)
[11]
  MIC50: 3.9 µg/mL (≈ 16.6 µM)
  MIC80: 7.8 µg/mL (≈ 33.3 µM)
[12]
  MIC50: 3.9 µg/mL (≈ 16.6 µM)
  MIC80: 7.8 µg/mL (≈ 33.3 µM)
[13]
  MIC50: 31.2 µg/mL (≈ 133 µM)
  MIC80: 62.5 µg/mL (≈ 267 µM)
[14]
  MIC50: 31.2 µg/mL (≈ 133 µM)
  MIC80: 62.5 µg/mL (≈ 267 µM)
[15]
  MFC: 125 µg/mL (≈ 533 µM)
  MIC: 62 µg/mL (≈ 265 µM)
[16]
  MFC: 62 µg/mL (≈ 265 µM)
  MIC: 62 µg/mL (≈ 265 µM)
[17]
  inhibition at 7.8 µg/mL: 50%
[18]
  MIC50: 7.8 µg/mL (≈ 33.3 µM)
  MIC80: 15.6 µg/mL (≈ 66.6 µM)
[19]
  MFC: 62 µg/mL (≈ 265 µM)
  MIC: 62 µg/mL (≈ 265 µM)
[20]
  MIC50: 3.9 µg/mL (≈ 16.6 µM)
  MIC80: 7.8 µg/mL (≈ 33.3 µM)
[21]
  MIC50: 31.2 µg/mL (≈ 133 µM)
  MIC80: 62.5 µg/mL (≈ 267 µM)
[22]
  MFC: 125 µg/mL (≈ 533 µM)
  MIC: 62 µg/mL (≈ 265 µM)
[23]
  MIC50: 62.5 µg/mL (≈ 267 µM)
  MIC80: 125 µg/mL (≈ 533 µM)
[24]
  inhibition at 31.2 µg/mL: 80%
[25]
  MIC50: 62.5 µg/mL (≈ 267 µM)
  MIC80: 62.5 µg/mL (≈ 267 µM)
[26]
  inhibition at 31.2 µg/mL: 80%
[27]
  MIC50: 62.5 µg/mL (≈ 267 µM)
  MIC80: 62.5 µg/mL (≈ 267 µM)
[28]
  MIC50: 15.6 µg/mL (≈ 66.6 µM)
  MIC80: 31.2 µg/mL (≈ 133 µM)
[29]
  MIC80: 62.5 µg/mL (≈ 267 µM)
[30]
  MIC50: 31.2 µg/mL (≈ 133 µM)
[31]
  MIC50: 3.9 µg/mL (≈ 16.6 µM)
  MIC80: 15.6 µg/mL (≈ 66.6 µM)
[32]
  MFC: > 250 µg/mL
  MIC: 250 µg/mL (≈ 1070 µM)
